ChEMBL document CHEMBL1154595, “Discovery of selective nonpeptidergic neuropeptide FF2 receptor agonists” (J Med Chem, 2009)
Activity calls are given as the source filed them.

Legend:
Rattus norvegicus [1] = species: Rattus norvegicus; test: Antiallodynic activity in Sprague-Dawley rat Kim-Chung model of neuropathic pain assessed mechanical-stimuli induced paw withdrawal threshold in presence of […]-antagonist dansyl-PQR-amide; format: functional, organism-based
How it was run: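 Rats with spinal nerve ligation, plus sham-operated rats. Tactile allodynia was scored as a significant reduction in paw withdrawal threshold. The selective NPFF1 antagonist dansylPQRamide was given at 30 mg/kg ip alongside the test agonist, with systemic dosing.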

[2] = biological target: T1, Neuropeptide FF receptor 1 (Homo sapiens, UniProt Q9GZQ6); test: Agonist activity at human NPFF1 receptor expressed in cells assessed as beta-galactosidase levels at […] after 5 days; format: functional, cell-based
T1 sequence (Q9GZQ6 whole entry): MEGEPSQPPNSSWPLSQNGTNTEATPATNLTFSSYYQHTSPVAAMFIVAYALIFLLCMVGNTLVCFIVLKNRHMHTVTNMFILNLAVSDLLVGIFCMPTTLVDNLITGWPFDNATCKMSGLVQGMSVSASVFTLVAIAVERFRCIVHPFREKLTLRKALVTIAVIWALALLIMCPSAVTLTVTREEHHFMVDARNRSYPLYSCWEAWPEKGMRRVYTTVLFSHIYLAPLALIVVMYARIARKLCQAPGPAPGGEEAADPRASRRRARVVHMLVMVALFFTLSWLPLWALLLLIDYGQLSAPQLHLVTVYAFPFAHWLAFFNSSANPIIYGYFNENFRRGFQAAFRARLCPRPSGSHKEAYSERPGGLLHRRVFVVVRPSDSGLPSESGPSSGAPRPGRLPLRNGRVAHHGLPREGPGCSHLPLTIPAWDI

[3] = biological target: T2, Neuropeptide FF receptor 2 (Homo sapiens, UniProt Q9Y5X5); test: Agonist activity at human NPFF2 receptor expressed in cells assessed as beta-galactosidase levels after 5 days; format: functional, cell-based
T2 sequence (Q9Y5X5 whole entry): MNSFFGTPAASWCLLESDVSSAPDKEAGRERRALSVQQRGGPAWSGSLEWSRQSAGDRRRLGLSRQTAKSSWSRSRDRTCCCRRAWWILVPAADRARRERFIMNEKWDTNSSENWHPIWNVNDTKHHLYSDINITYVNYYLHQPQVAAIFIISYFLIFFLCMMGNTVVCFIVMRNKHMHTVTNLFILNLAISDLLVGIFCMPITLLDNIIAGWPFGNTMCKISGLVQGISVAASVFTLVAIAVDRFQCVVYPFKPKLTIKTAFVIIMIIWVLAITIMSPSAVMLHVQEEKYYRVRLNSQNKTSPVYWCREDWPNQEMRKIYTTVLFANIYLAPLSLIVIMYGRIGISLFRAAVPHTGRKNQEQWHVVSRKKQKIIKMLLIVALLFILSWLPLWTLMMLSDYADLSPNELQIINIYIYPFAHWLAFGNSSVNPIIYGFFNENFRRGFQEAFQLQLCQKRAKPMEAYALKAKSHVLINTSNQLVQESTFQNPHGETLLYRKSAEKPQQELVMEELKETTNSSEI
How it was run: (§1)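 Functional R-SAT assay at human NPFF1 and NPFF2 receptors in agonist mode. Dose-response curves were built from seven concentrations, each tested in triplicate. Values are mean ± SEM of at least three independent experiments.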

[4] = biological target: T2, Neuropeptide FF receptor 2; test: Agonist activity at human NPFF2 receptor expressed in cells assessed as beta-galactosidase levels at […] after 5 days; format: functional, cell-based
[5] = biological target: T1, Neuropeptide FF receptor 1; test: Agonist activity at human NPFF1 receptor expressed in cells assessed as beta-galactosidase levels after 5 days; format: functional, cell-based; how it was run: as §1
Rattus norvegicus [6] = species: Rattus norvegicus; test: Antiallodynic activity in Sprague-Dawley rat Kim-Chung model of neuropathic pain assessed mechanical-stimuli induced paw withdrawal threshold; format: functional, organism-based
How it was run: (§2)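 Rats underwent spinal nerve ligation (SNL), with sham-operated rats also used. Tactile allodynia was defined as a significant reduction in paw withdrawal threshold to mechanical stimuli.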

[7] = biological target: T2, Neuropeptide FF receptor 2; test: Agonist activity at human NPFF2 receptor expressed in HEK293T cells assessed as inhibition of PGE2-induced cAMP release; details: HEK-293T
[8] = biological target: T1, Neuropeptide FF receptor 1; test: Agonist activity at human NPFF1 receptor expressed in HEK293T cells assessed as inhibition of PGE2-induced cAMP release; parameters: Activity: scale not given: the % may be the effect or the level left; details: HEK-293T
[9] = Activity at alpha-adrenergic receptor
[10] = biological target: T1, Neuropeptide FF receptor 1; test: Antagonist activity at human NPFF1 receptor expressed in HEK293T cells assessed as inhibition of PGE2-induced cAMP release; format: functional, cell-based; details: HEK-293T
Rattus norvegicus [11] = test: Antiallodynic activity in Sprague-Dawley rat Kim-Chung model of neuropathic pain assessed mechanical-stimuli induced paw withdrawal threshold at 10 mg/kg; format: functional, organism-based; parameters: dose 10 mg/kg; how it was run: as §2
Rattus norvegicus [12] = test: Antiinflammatory activity in ip dosed Sprague-Dawley rat assessed as inhibition of carrageenan-induced thermal hypersensitivity by hotplate test; format: functional, organism-based
How it was run: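 Acute inflammatory pain was produced in rats by carrageenan. Thermal hypersensitivity was measured by hot plate test on a metal plate held at 52 °C.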

Rattus norvegicus [13] = test: Antiinflammatory activity in ip dosed Sprague-Dawley rat assessed as inhibition of carrageenan-induced paw edema; format: functional, organism-based
[14] = Dissociation constant, pKa of the compound; format: physicochemical
[15] = Lipophilicity, log P of the compound; format: physicochemical; details: octanol/water
[16] = Half life in Sprague-Dawley rat; format: ADME, organism-based; details: in vivo
[17] = Clearance in human liver microsomes; format: ADME, Microsome
How it was run: (§3)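 Stability was measured in human and in rat liver microsomes. Clearance is reported in μL/(min·mg) and related to liver blood flow.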

[18] = Clearance in rat liver microsomes; format: ADME, Microsome; how it was run: as §3
[19] = Distribution coefficient, log D of the compound; format: physicochemical; details: octanol/water
[20] = Oral bioavailability in Sprague-Dawley rat; format: ADME, organism-based; details: in vivo
Rattus norvegicus [21] = test: Antiallodynic activity in Sprague-Dawley rat Kim-Chung model of neuropathic pain assessed mechanical-stimuli induced paw withdrawal threshold at 30 mg/kg; format: functional, organism-based; parameters: dose 30 mg/kg; how it was run: as §2

For `CN(C)c1cccc2c(S(=O)(=O)N3CCC[C@H]3C(=O)N[C@@H](CCC(N)=O)C(=O)N[C@@H](CCCNC(=N)N)C(N)=O)cccc12`, the Activity (Rattus norvegicus [1]) was “Active”.

With `C/C(=N\NC(=N)N)c1ccc(Cl)c(C(F)(F)F)c1` the Efficacy [2] was “inactive”, the EC50 [3] was 0.398 µM and the Efficacy [4] was 66%.

In the case of `Cc1ccccc1-c1ccc(/C=N/NC(=N)N)o1`, the Efficacy [2] is reported as 55%, the EC50 [3] is reported as 0.1 µM and the EC50 [5] is reported as 0.0794 µM. The Efficacy [4] was 90%.

For `N=C(N)N/N=C/c1c(Cl)cccc1Cl`, the Activity [2] was “inactive” and the Activity [4] was “inactive”.

With `C/C(=N\N=C(N)N)c1ccc(Cl)c(Cl)c1` the Efficacy [2] was “inactive”, the EC50 [3] was 0.501 µM and the Efficacy [4] was 64%.

In the case of `CC(C)c1ccccc1-c1ccc(/C=N/NC(=N)N)o1`, the Efficacy [2] is reported as 62%, the EC50 [3] is reported as 0.2 µM and the EC50 [5] is reported as 0.158 µM. The Efficacy [4] was 70%.

With `N=C(N)N/N=C/c1ccc(-c2ccccc2C(F)(F)F)o1` the Efficacy [2] was 55%, the EC50 [3] was 0.1 µM and the Activity (Rattus norvegicus [6]) was “inactive”. For the same compound, the Efficacy [7] was 114%, the EC50 [5] was 0.0398 µM and the Efficacy [4] was 73%. For the same compound, the Efficacy [8] was 93%.

With `CCCCCNC(=N)N/N=C/c1c[nH]c2ccc(OC)cc12` the Activity [2] was “inactive” and the Activity [4] was “inactive”.

`N=C(N)N/N=C/c1ccc(-c2ccccc2C(F)(F)F)s1` showed an Efficacy [2] of 44%, an EC50 [3] of 0.158 µM and an EC50 [5] of 0.126 µM. It also gave an Efficacy [4] of 55%.

For `N=C(N)N/N=C/c1ccc(Cl)c(Cl)c1`, the Efficacy [2] was 18%, the Activity [9] was “inactive” and the Activity [10] was “inactive”. The Activity (Rattus norvegicus [11]) was “Active”, the Activity (Rattus norvegicus [12]) was “Dose-dependent effect” and the Efficacy [4] was 68%. For the same compound, the Activity (Rattus norvegicus [13]) was “inactive”.

For `N=C(N)N/N=C/c1ccc(Br)c(Br)c1`, the Efficacy [2] was “inactive” and the Efficacy [4] was 90%.

In the case of `NC(N)=N/N=C/c1ccc(Cl)c(Cl)c1`, the pKa [14] is reported as 8.4, the logP [15] is reported as 2.8 and the EC50 [3] is reported as 1 µM. The half-life [16] was 2.5 h, the microsomal CLint [17] was 26 µL/min/mg and the microsomal CLint [18] was 18 µL/min/mg. For the same compound, the logD [19] was 1.8 and the bioavailability [20] was 43%.

`Cn1c(/C=N/NC(=N)N)ccc1-c1ccccc1C(F)(F)F` gave an Efficacy [2] of 36%, an EC50 [3] of 0.126 µM and an EC50 [5] of 0.316 µM. It also gave an Efficacy [4] of 72%.

In the case of `N=C(N)N/N=C(\c1ccccc1)c1ccc(Cl)c(Cl)c1`, the Efficacy [2] is reported as 46%, the EC50 [3] is reported as 0.794 µM and the EC50 [5] is reported as 0.794 µM. For the same compound, the Efficacy [4] was 63%.

For `N=C(N)N/N=C/c1ccc(Cl)c(C(F)(F)F)c1`, the Efficacy [2] was 46%, the Efficacy [7] was 89% and the EC50 [5] was greater than 3.16 µM. The Activity (Rattus norvegicus [12]) was “Dose-dependent effect”, the Activity (Rattus norvegicus [21]) was “Active” and the Efficacy [4] was 114%. The Activity (Rattus norvegicus [13]) was “inactive” and the Activity [8] was 42%.
